According to ChEMBL document CHEMBL1133099, “Structure-property model for membrane partitioning of oligopeptides” (J Med Chem, 2000):
Values belong to the molecule of their own block, whether it stands above or below them. Residues, ends and D or L forms follow the SMILES beside them.

Columns and labels:
Assay type in all cases: physicochemical
[1] = pKa1 values were determined by potentiometric titrations.; details: read-out: pKa1
[2] = Distribution coefficient between n-octanol and hanks buffered saline solution
Method in brief: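 Distribution between n-octanol and Hanks buffered saline at pH 7.4, measured by the shake-flask method.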

[3] = pKa2 values were determined by potentiometric titrations.; details: read-out: pKa2
[4] = Ionization constant (pKa1) values were determined by potentiometric titrations.; details: read-out: pKa1
[5] = Ionization constant (pKa2) values were determined by potentiometric titrations.; details: read-out: pKa2

- pKa [1]: 3.97
- logD [2]: > -2.5
SMILES: CC(=O)N[C@@H](CC(=O)O)C(=O)N[C@@H](CCC(N)=O)C(=O)N[C@@H](CC(C)C)C(=O)N[C@@H](Cc1ccccc1)C(N)=O (Ac-DQLF-NH2)

- logD [2]: 1.64
SMILES: CC(=O)N[C@@H](Cc1ccccc1)C(=O)N1CCC[C@H]1C(=O)N[C@@H](Cc1ccccc1)C(=O)N[C@@H](Cc1ccc(O)cc1)C(N)=O (Ac-FPFY-NH2)

- logD [2]: -2.59
SMILES: CC(=O)N[C@@H](Cc1ccc(O)cc1)C(=O)NCC(=O)NCC(=O)N[C@@H](CCC(N)=O)C(N)=O (Ac-YGGQ-NH2)

- logD [2]: 2.42
SMILES: CC(=O)N[C@@H](Cc1ccccc1)C(=O)N[C@@H](CC(C)C)C(=O)N[C@H](C(=O)N(C)[C@@H](CC(C)C)C(N)=O)C(C)C (HELM PEPTIDE1{[ac].F.L.V.[meL].[am]}$$$$V2.0)

- pKa [3]: 10.1
SMILES: CC(=O)N[C@@H](Cc1ccccc1)C(=O)N[C@@H](CCC(N)=O)C(=O)N[C@@H](CCCCN)C(=O)N(C)[C@@H](CC(C)C)C(N)=O (HELM PEPTIDE1{[ac].F.Q.K.[meL].[am]}$$$$V2.0)

- pKa [4]: 3.93
SMILES: CC(=O)NCC(=O)N[C@@H](CC(C)C)C(=O)N[C@@H](CC(=O)O)C(=O)N(C)[C@@H](Cc1ccccc1)C(N)=O (HELM PEPTIDE1{[ac].G.L.D.[meF].[am]}$$$$V2.0)

- logD [2]: 0.05
SMILES: CC(=O)NCC(=O)N(C)CC(=O)N[C@@H](CC(C)C)C(=O)N[C@@H](Cc1ccccc1)C(N)=O (HELM PEPTIDE1{[ac].G.[Sar].L.F.[am]}$$$$V2.0)

- pKa [4]: 3.78
- pKa [5]: 10.3
SMILES: CC(=O)NCC(=O)N(C)[C@@H](Cc1ccccc1)C(=O)N[C@@H](CCCCN)C(=O)N[C@@H](CC(=O)O)C(N)=O (HELM PEPTIDE1{[ac].G.[meF].K.D.[am]}$$$$V2.0)

- pKa [4]: 3.6
- pKa [5]: 9.69
SMILES: CC(=O)N[C@@H](CCCCN)C(=O)N(C)CC(=O)N[C@@H](Cc1ccc(O)cc1)C(=O)N(C)[C@@H](CC(=O)O)C(N)=O (HELM PEPTIDE1{[ac].K.[Sar].Y.[meD].[am]}$$$$V2.0)

- pKa [3]: 9.94
- logD [2]: -1.33
SMILES: CC(=O)N[C@@H](CCCCN)C(=O)N(C)[C@@H](Cc1ccccc1)C(=O)NCC(=O)N(C)[C@@H](CC(C)C)C(N)=O (HELM PEPTIDE1{[ac].K.[meF].G.[meL].[am]}$$$$V2.0)

- logD [2]: -1.51
SMILES: CC(=O)N[C@@H](CO)C(=O)N(C)[C@@H](Cc1ccccc1)C(=O)NCC(=O)NCC(N)=O (HELM PEPTIDE1{[ac].S.[meF].G.G.[am]}$$$$V2.0)
